High-throughput results deposited in PubChem BioAssay by The Scripps Research Institute Molecular Screening Center.
A selection: hits, their analogues and other compounds. The true share with any hit is near 4.6%.
GPR7 antag: antagonists of human GPR7 (neuropeptides B/W receptor 1) | GPR7-expressing cells, fluorescence antagonist assay | inhibition, % at 4.4 µM | hit rate 1.1% among 290,000; in the data active = inhibition above about 16%, passing the limit was not always enough;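 note: cells stimulated with the agonist NPW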
Target sequence (P48145 whole entry, looked up): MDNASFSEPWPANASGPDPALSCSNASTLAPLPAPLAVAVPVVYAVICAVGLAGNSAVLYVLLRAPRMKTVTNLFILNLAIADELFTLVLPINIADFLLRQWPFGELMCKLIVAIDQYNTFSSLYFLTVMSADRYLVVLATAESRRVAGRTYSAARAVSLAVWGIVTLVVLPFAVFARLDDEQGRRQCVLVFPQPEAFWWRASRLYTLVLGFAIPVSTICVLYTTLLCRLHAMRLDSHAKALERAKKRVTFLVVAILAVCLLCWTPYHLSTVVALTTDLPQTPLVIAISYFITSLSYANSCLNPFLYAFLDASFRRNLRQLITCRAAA
TAAR1 antag: antagonists of human TAAR1. Q96RJ0. CHO RD-HGA16 TAAR1, Fluo-8 calcium fluorescence, antagonist. inhibition, % at 3 µM. hit rate 1.5% among 360,000. AID 624466;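 active = inhibition above a per-plate cutoff, the mean inhibition of test compounds on that plate plus 3 SD, cut at about 49% in these data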
Target sequence (Q96RJ0 whole entry, looked up): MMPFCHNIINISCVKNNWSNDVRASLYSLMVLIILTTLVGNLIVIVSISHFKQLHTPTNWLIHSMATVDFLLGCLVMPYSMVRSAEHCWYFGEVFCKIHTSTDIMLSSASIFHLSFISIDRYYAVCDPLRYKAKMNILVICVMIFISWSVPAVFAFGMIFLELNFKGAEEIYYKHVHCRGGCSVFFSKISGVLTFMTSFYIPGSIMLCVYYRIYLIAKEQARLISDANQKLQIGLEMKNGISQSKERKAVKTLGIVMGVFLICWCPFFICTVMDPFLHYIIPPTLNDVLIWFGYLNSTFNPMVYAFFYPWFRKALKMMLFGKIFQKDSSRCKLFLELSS
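Test system – hTAAR1-expressing CHO RD-HGA16 cells, Gα16-coupled · Reagent – β-PEA at EC80 concentration, post-compound challenge · Compound dosing – 3 µM, single point · Timing – 140 s kinetic read after compound, 140 s after agonist · Detection – Fluo-8 intracellular calcium dye fluorescence, real-time kinetic reads · Control set – DMSO and EC80 PEA controls · Repeats – n of 1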
OX1R antag-1: antagonists of human orexin 1 receptor | O43613 | CHO/OX1R cells, Fluo-8 calcium fluorescence, orexin A | inhibition, % at 5 µM | hit rate 0.43% among 330,000;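 active = inhibition above its plate's threshold, mean inhibition of all tested compounds on the plate plus 3 SD, cut at about 37% in these data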
TAAR1 ag: human TAAR1 agonism; AID 624467; CHO RD-HGA16 TAAR1, Fluo-8 calcium fluorescence; vehicle wells 0%, saturating PEA agonist 100%; hit rate 0.99% among 360,000; Q96RJ0; activation, % at 3 µM;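 active = activation above the mean activation of all test compounds in the run plus 3 SD, cut at about 38% in these data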
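Repeats: no replicates (n 1) | Material: CHO-derived RD-HGA16 cells with stable Gα16 and human TAAR1 | Technique: Kinetic Fluo-8 calcium fluorescence | Schedule: 17-24 h seeding, 75 min 37 °C dye, 30 min RT | Evaluation: % activation from peak over basal fluorescence ratio, DMSO-to-PEA scaled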
OX1R antag-2: OX1R (human) antagonism; O43613; OX1R-expressing cells, FRET antagonist read-out; inhibition, % at 6.6 µM; hit rate 1.8% among 330,000; AID 485270; in the data active = inhibition mostly above about 38%, no sharp cut-off; inactive = mostly below about 40%
CHO parental Ca: signal in parental CHO cells, OX1R antagonist counter-screen; hit rate 0.63% among 330,000; inhibition, % at 5.6 µM; parental CHO-K1, ATP-induced calcium, Fluo-8 fluorescence; AID 463079;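 active = inhibition above that plate's mean sample inhibition plus 3 SD, cut at about 26% in these data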
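test system = CHO parental line | reagent = ATP stimulus | measured by = intracellular calcium via Fluo-8 no-wash fluorescent dye | control set = ATP and no-ATP DMSO wells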
OX1R HTRF confirm: confirmation of human orexin 1 receptor antagonists, HTRF format | OX1R-expressing cells, HTRF antagonist assay | inhibition, % at 6.6 µM | hit rate 49% among 1,800 | shares compounds with OX1R antag-2; in the data active = inhibition above about 55%;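 note: CHO cells expressing OX1R stimulated with orexin A at about EC80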
CHO-K1 HTRF cnt: counter-screen: parental CHO-K1 HTRF response; shares compounds with OX1R antag-2; parental CHO-K1 cells, HTRF counterscreen; inhibition, % at 6.6 µM; hit rate 48% among 1,800; AID 493232; in the data active = inhibition above about 17%
Of the large screens only hits and unclear results are named; the others gave an inactive call (follow-up assays come after a bar, where shown).

CN(C)/C=C1/Oc2c(ccc3ccccc23)C1=O	OX1R antag-2 88 | OX1R HTRF confirm 85 | CHO-K1 HTRF cnt inactive
COc1ccccc1N1CCN(CC(=O)Nc2c(C)n[nH]c2C)CC1	none
Cc1ccc2nc3c(cc(C(=O)NCC4CCCO4)c(=N)n3CCCOC(C)C)c(=O)n2c1 (centres undefined)	OX1R antag-2 82 | OX1R HTRF confirm inactive | CHO-K1 HTRF cnt 85
CN1CCCCC(NC(=O)CCl)C1=O (centres undefined)	none (no result: GPR7 antag, OX1R antag-1, OX1R antag-2, CHO parental Ca)
O=C(Nc1cccc(Cl)c1)C1COc2ccccc2O1 (centres undefined)	none
CCOC(=O)c1nn(-c2ccccc2)c(=O)c2c(N)scc12	OX1R antag-2 108 | OX1R HTRF confirm inactive | CHO-K1 HTRF cnt 17
N/C(=N/S(=O)(=O)c1ccccc1)c1cccc([N+](=O)[O-])c1	OX1R antag-2 90 | OX1R HTRF confirm inactive | CHO-K1 HTRF cnt 21
O=[N+]([O-])c1cccc2nc3ccccc3c(NCCCn3ccnc3[N+](=O)[O-])c12	none (no result: GPR7 antag, OX1R antag-1, OX1R antag-2, CHO parental Ca)
CCOC(=O)N1CCN(c2cc(NCCO)c([N+](=O)[O-])c3nonc23)CC1	none
CCN1CCN(C2=C(NS(=O)(=O)c3ccc(Br)cc3)C(=O)c3ccccc3C2=O)CC1	OX1R antag-2 95 | OX1R HTRF confirm 70 | CHO-K1 HTRF cnt 88
O=S(=O)(c1ccc(F)cc1)N1CCCc2nc(-c3ccc(Br)cc3)ccc21	none (no result: GPR7 antag, OX1R antag-1, OX1R antag-2, CHO parental Ca)
Nc1nc(SCC(=O)Nc2cccc(S(=O)(=O)N3CCCCCC3)c2)n[nH]1	OX1R antag-2 89 | OX1R HTRF confirm inactive | CHO-K1 HTRF cnt inactive
O=[N+]([O-])c1cccc(-c2nc(-c3ccncc3)no2)c1	OX1R antag-2 113 | OX1R HTRF confirm inactive | CHO-K1 HTRF cnt 42
COc1cc2sc3ccc(-c4ccc(N(C)C)nc4)cc3c(=O)c2cc1OC	OX1R antag-2 80 (no result: GPR7 antag) | OX1R HTRF confirm 65 | CHO-K1 HTRF cnt inactive
CCCn1c(SCC(=O)NCCc2ccccc2)nnc1-c1ccccn1	none
Cc1ccc(S(=O)(=O)NC(=O)C2(C)CCN2C(=O)C2CCCCC2)nc1 (centres undefined)	none (no result: GPR7 antag, OX1R antag-1, OX1R antag-2, CHO parental Ca)
CCCS(=O)(=O)N1CCCC(C(=O)NCCCN(Cc2ccccc2)C(C)C)C1 (centres undefined)	OX1R antag-2 107 | OX1R HTRF confirm inactive | CHO-K1 HTRF cnt inactive
CCOC(=O)c1ccc2[nH]c(C)c(C)c2c1	OX1R antag-2 93 | OX1R HTRF confirm 66 | CHO-K1 HTRF cnt inactive
CCCn1c(SCC(=O)Nc2nnc(-c3ccccc3)s2)nnc1-c1ccccn1	OX1R antag-2 78 | OX1R HTRF confirm 65 | CHO-K1 HTRF cnt inactive
COCCCNC(=O)c1c(N)n(-c2ccc3c(c2)OCO3)c2nc3ccccc3nc12	OX1R antag-2 104 | OX1R HTRF confirm inactive | CHO-K1 HTRF cnt inactive
Cc1ccc2c(ccc[n+]2CC(=O)c2ccccc2)c1	OX1R antag-2 84 | OX1R HTRF confirm inactive | CHO-K1 HTRF cnt 40
Cc1ccc(CNC(=O)C2CC(=O)N(c3ccc(OCC(=O)N4CCCC4)cc3)C2)cc1 (centres undefined)	none
Cc1cccn2cc(-c3ccc4c(c3)NC(=O)CO4)nc12	none
COc1ccc(Br)c(C(=O)N2CCN(S(=O)(=O)c3cccs3)CC2)c1	OX1R antag-2 136 | OX1R HTRF confirm inactive | CHO-K1 HTRF cnt inactive
COc1cccc2cc(C(=O)Nc3ccccc3Cl)/c(=N/NS(=O)(=O)c3ccccc3)oc12	none
O=C(Nc1ccc(Cl)c(C(F)(F)F)c1)[C@@H]1CC=C[C@@H]2CCN(Cc3ccccc3)C(=O)[C@@H]21	OX1R antag-2 84 (no result: GPR7 antag) | OX1R HTRF confirm 85 | CHO-K1 HTRF cnt inactive
COc1cccc(CC(NC(C)=O)C(=O)NC2CCN(c3nnnn3-c3ccccc3)CC2)c1OC (centres undefined)	none
COc1ccc2nc(NC(=O)c3cccnc3SC)sc2c1	OX1R antag-2 88 | OX1R HTRF confirm 77 | CHO-K1 HTRF cnt inactive
O=[N+]([O-])c1ccc(Sc2cc[n+]([O-])c3ccccc23)c([N+](=O)[O-])c1	OX1R antag-2 98 | OX1R HTRF confirm 55 | CHO-K1 HTRF cnt 78
O=C(N/N=C/c1ccc([N+](=O)[O-])o1)C1CC1	OX1R antag-2 127 | OX1R HTRF confirm 58 | CHO-K1 HTRF cnt 75
O=C(Nc1cccc(Cl)c1)NN(c1ccccc1)C1CCS(=O)(=O)C1 (centres undefined)	none (no result: GPR7 antag, OX1R antag-1, OX1R antag-2, CHO parental Ca)
CC(C)(O)C(O)COc1c2ccoc2cc2oc(=O)ccc12 (centres undefined)	none
CCCCNC1=CC(=O)C(=O)c2ccccc21	OX1R antag-2 161 | OX1R HTRF confirm 88 | CHO-K1 HTRF cnt 101
Cc1nnc(N/N=C/c2ccccc2O)n1N	OX1R antag-2 160 | OX1R HTRF confirm inactive | CHO-K1 HTRF cnt inactive
COc1ccc(CN2CCN(CCCc3ccccc3)CC2)c(OC)c1	none
Cc1[nH]c2ccccc2c1CC(=O)Nc1ccc(Nc2cccnc2)c(Br)c1	none (no result: GPR7 antag, OX1R antag-1, OX1R antag-2, CHO parental Ca)
Cc1cc(C)c2nc(N3CCN(C(=O)c4ccco4)CC3)sc2c1	OX1R antag-2 82 (no result: GPR7 antag) | OX1R HTRF confirm inactive | CHO-K1 HTRF cnt inactive
CCCc1cc(=O)oc2c(CN3CCCC3)c(O)ccc12	OX1R antag-2 94 | OX1R HTRF confirm inactive | CHO-K1 HTRF cnt inactive
COC(=O)C1(S(=O)(=O)c2cccc3nsnc23)CC1	OX1R antag-2 106 | OX1R HTRF confirm inactive | CHO-K1 HTRF cnt 36
COc1ccc(-c2ncn(CCC#N)c2[N+](=O)[O-])cc1	OX1R antag-2 85 | OX1R HTRF confirm inactive | CHO-K1 HTRF cnt 42
c1ccc2nc3c(nc2c1)[nH]c1ccccc13	OX1R antag-2 82 | OX1R HTRF confirm 72 | CHO-K1 HTRF cnt inactive
CCCNC(=O)COC(=O)c1cc2c(=O)n3ccccc3nc2s1	none
CN1CCN(C2=C(NS(=O)(=O)c3cccs3)C(=O)c3ccccc3C2=O)CC1	OX1R antag-2 132 | OX1R HTRF confirm 62 | CHO-K1 HTRF cnt 99
COc1ccccc1OCCNS(=O)(=O)c1ccc2oc3ccccc3c2c1	none
COC(=O)c1ccc(NC(=O)COc2ccc3c(c2)OCO3)cc1	none
CCOC(=O)COc1ccc2cc(C(=O)OCC)c(=O)oc2c1	OX1R antag-2 110 | OX1R HTRF confirm inactive | CHO-K1 HTRF cnt 38
COc1ccc(Oc2cccc3c2S(=O)(=O)N(C2CC2)C[C@@H](COCc2ccccc2)O3)cc1	none (no result: GPR7 antag, OX1R antag-1, OX1R antag-2, CHO parental Ca)
Cc1cc(N2CCN(C(c3ccccc3)c3ccccc3)CC2)n2ncnc2n1	none
COc1ccc(NC(=O)c2cc(-c3ccncc3)nc3ccccc23)c(OC)c1	none (no result: GPR7 antag)
